pIC50: −log10 of the molar value. The source made the active and inactive calls. The calls are words filed in the database; no cut-off is given here.
Columns and labels:
[1] = target: T1, Fatty-acid amide hydrolase 1 (Rattus norvegicus) (UniProt P97612); test: Inhibition of FAAH from rat brain microsomes at 10 uM by RP-HPLC
T1 sequence (whole entry): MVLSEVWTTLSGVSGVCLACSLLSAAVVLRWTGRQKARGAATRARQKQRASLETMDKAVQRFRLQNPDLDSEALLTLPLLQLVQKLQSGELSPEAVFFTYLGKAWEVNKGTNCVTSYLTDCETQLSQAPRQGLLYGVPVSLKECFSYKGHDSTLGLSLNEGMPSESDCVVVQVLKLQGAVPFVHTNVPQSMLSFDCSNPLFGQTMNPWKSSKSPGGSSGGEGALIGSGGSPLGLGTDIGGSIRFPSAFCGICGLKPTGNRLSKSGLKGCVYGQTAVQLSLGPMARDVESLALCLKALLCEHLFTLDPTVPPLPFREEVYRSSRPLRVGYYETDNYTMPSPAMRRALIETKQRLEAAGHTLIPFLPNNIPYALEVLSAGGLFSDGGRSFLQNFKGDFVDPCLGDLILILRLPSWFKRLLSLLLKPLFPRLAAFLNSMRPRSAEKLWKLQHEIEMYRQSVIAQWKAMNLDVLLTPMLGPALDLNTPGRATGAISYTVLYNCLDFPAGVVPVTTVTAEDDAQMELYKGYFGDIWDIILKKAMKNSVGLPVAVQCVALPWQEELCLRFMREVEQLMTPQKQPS
Method in brief: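 Rat brain microsomes as FAAH source; substrate N-(2-hydroxyethyl)-4-pyren-1-ylbutanamide 100 μM solubilized with Triton X-100 0.2%. Incubated 45 min, then stopped with acetonitrile/methanol plus internal standard 6-pyren-1-ylhexanoic acid. Released 4-pyren-1-ylbutanoic acid quantified directly by RP-HPLC with fluorescence (ex 340, em 380 nm), with vs without inhibitor. Inhibitor max 10 μM; IC50 means of at least two independent determinations.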

[2] = target: T2, Cytosolic phospholipase A2 (Homo sapiens) (UniProt P47712); test: Inhibition of cPLA2 from human platelets at 10 uM by RP-HPLC
T2 sequence (whole entry): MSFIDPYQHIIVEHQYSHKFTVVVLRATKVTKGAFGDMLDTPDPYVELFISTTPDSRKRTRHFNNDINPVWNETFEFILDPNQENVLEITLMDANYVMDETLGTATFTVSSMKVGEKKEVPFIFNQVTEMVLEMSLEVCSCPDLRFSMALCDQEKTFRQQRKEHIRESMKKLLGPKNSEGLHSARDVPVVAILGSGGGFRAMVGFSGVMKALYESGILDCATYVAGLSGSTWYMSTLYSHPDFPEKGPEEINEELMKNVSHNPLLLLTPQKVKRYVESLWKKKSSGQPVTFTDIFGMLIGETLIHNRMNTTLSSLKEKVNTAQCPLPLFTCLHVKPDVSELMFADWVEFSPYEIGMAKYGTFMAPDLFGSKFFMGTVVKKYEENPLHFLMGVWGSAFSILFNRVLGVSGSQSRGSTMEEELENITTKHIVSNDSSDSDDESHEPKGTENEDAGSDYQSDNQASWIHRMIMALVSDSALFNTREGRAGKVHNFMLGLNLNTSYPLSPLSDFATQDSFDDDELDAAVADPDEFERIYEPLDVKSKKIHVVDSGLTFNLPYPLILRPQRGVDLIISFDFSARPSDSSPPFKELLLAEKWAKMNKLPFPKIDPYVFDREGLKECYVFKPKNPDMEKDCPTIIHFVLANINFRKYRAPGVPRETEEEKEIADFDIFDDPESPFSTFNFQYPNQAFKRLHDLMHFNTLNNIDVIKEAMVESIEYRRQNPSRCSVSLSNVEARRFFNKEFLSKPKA
Method in brief: (§1)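 cPLA2α purified from human platelets; substrate sonicated covesicles of SAPC 200 μM and 1,2-dioleoyl-sn-glycerol 100 μM. Reaction 60 min, stopped with acetonitrile/methanol/0.1 M EDTA-Na2 containing 4-undecyloxybenzoic acid internal standard and NDGA. Arachidonic acid released measured by RP-HPLC, UV 200 nm, after solid-phase extraction, with vs without inhibitor; max 10 μM. IC50 means of at least two independent determinations.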

[3] = inhibition of MAGL up to 10 uM
Method in brief: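 MAGL set up like the FAAH assay, using pyrene-labelled substrate 1,3-dihydroxypropan-2-yl 4-pyren-1-ylbutanoate; product measured by RP-HPLC with fluorescence detection; highest test concentration 10 μM.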

[4] = target: T3, Cytosolic phospholipase A2 (Homo sapiens, UniProt P47712); test: Inhibition of cPLA2 from human platelets by RP-HPLC; method in brief: as §1
T3 sequence (P47712 whole entry): T2 sequence (whole entry)

[5] = target: T4, Fatty-acid amide hydrolase 1 (Rattus norvegicus, UniProt P97612); test: Inhibition of FAAH from rat brain microsomes by RP-HPLC
T4 sequence (P97612 whole entry): T1 sequence (whole entry)

Row | Compound | inhibition [1] | inhibition [2] | inhibition [3] | pIC50 [4] | pIC50 [5]
1 | CCCCCCCCc1ccc(OCC(=O)Cn2ccc3cc(C)ccc32)cc1 | inactive | inactive | inactive | – | –
2 | CCCCCCCCc1ccc(OCC(=O)Cn2cc(C(C)=O)c3cc(C(=O)O)ccc32)cc1 | inactive | – | inactive | 7.92 | –
3 | CCCCCCCCc1ccc(OCC(=O)Cn2cnc3ccc(C(=O)O)cc32)cc1 | – | – | inactive | – | 5.51
4 | CCCCCCCCc1ccc(OCC(=O)Cn2ccc3ccc(C(=O)O)cc32)cc1 | inactive | – | inactive | – | –
5 | CC(C)CN(Cc1ccccc1-c1ccccc1)[C@@H]1C[C@@H](CNC(=O)/C=C/c2ccc(/C=C3\SC(=O)NC3=O)cc2)N(C(=O)c2ccccc2C(=O)c2ccc(F)cc2F)C1 | inactive | – | – | 7.51 | –
6 | CCCCCCCCc1ccc(OCC(=O)Cn2nnc3cc(C(=O)O)ccc32)cc1 | – | – | inactive | – | 6.85
7 | CCCCCCCCc1ccc(OCC(=O)Cn2nnc3ccccc32)cc1 | – | – | inactive | 5.66 | 7.33
8 | CCCCCCCCc1ccc(OCC(=O)Cn2c(C(=O)O)cc3ccccc32)cc1 | inactive | inactive | inactive | – | –
9 | CCCCCCCCc1ccc(OCC(=O)Cn2ccc3cc(Cl)ccc32)cc1 | inactive | inactive | inactive | – | –
10 | CCCCCCCCc1ccc(OCC(=O)Cn2cc(C(=O)O)c3ccccc32)cc1 | inactive | – | inactive | < 5.00 | –
11 | CCCCCCCCc1ccc(OCC(=O)Cn2cc(Cl)c3cc(C(=O)O)ccc32)cc1 | inactive | – | inactive | – | –
12 | CCCCCCCCc1ccc(OCC(=O)Cn2ccc3cc(C#N)ccc32)cc1 | 42% | – | inactive | < 5.00 | < 5.00
13 | CCCCCCCCc1ccc(OCC(=O)Cn2cc(C=O)c3cc(C(=O)O)ccc32)cc1 | inactive | – | inactive | – | –
14 | CCCCCCCCc1ccc(OCC(=O)Cn2cnc3ccccc32)cc1 | – | 36% | inactive | < 5.00 | 6.00
15 | CCCCCCCCc1ccc(OCC(=O)Cn2ncc3ccccc32)cc1 | – | inactive | inactive | – | 5.30
16 | CCCCCCCCc1ccc(OCC(=O)Cn2cnc(C(=O)O)c2)cc1 | – | – | inactive | 5.28 | 5.72
17 | CCCCCCCCc1ccc(OCC(=O)Cn2cc(C#N)c3cc(C(=O)O)ccc32)cc1 | inactive | – | inactive | – | –
18 | CCCCCCCCc1ccc(OCC(=O)Cn2cc(C(=O)O)c3cc(C(=O)O)ccc32)cc1 | inactive | – | inactive | – | –
19 | CCCCCCCCc1ccc(OCC(=O)Cn2cncc2C(=O)O)cc1 | inactive | 18% | inactive | < 5.00 | –
20 | CCCCCCCCc1ccc(OCC(=O)Cn2ncc3ccc(C(=O)O)cc32)cc1 | 23% | – | inactive | – | < 5.00
21 | CCCCCCCCc1ccc(OCC(=O)Cn2ccc3c(C(=O)O)cccc32)cc1 | 40% | – | inactive | < 5.00 | < 5.00
22 | NC(=O)c1cccc(-c2cccc(OC(=O)NC3CCCCC3)c2)c1 | – | inactive | – | – | –

Row | Compound | inhibition [1] | inhibition [2] | inhibition [3] | pIC50 [4] | pIC50 [5]
23 | CCCCCCCCc1ccc(OCC(=O)Cn2ccc(C(=O)O)n2)cc1 | 39% | – | inactive | 5.09 | < 5.00
24 | CCCCCCCCc1ccc(OCC(=O)Cn2cc(C(C)(C)C)c3cc(C(=O)O)ccc32)cc1 | inactive | – | inactive | – | –
25 | CCCCCCCCc1ccc(OCC(=O)Cn2cccc2C(=O)O)cc1 | inactive | inactive | inactive | – | –
26 | CCCCCCCCc1ccc(OCC(=O)Cn2ccc3cc(C(=O)O)ccc32)cc1 | – | – | inactive | – | 5.55
27 | CCCCC/C=C\C/C=C\C/C=C\C/C=C\CCCC(=O)C(F)(F)F [ARACHIDONYL TRIFLUOROMETHYLKETONE] | – | – | inactive | – | 5.43
28 | CCCCCCCCc1ccc(OCC(=O)Cn2ncc3cc(C(=O)O)ccc32)cc1 | – | – | inactive | – | 6.80
29 | CCCCCCCCc1ccc(OCC(=O)Cn2cccn2)cc1 | – | 43% | inactive | < 5.00 | 5.70
30 | CCCCCCCCc1ccc(OCC(=O)Cn2cccc2)cc1 | inactive | inactive | inactive | – | –
31 | CCCCCCCCc1ccc(OCC(=O)Cn2ccnc2)cc1 | – | – | inactive | 6.30 | 6.12
32 | CCCCCCCCc1ccc(OCC(=O)Cn2nccc2C(=O)O)cc1 | inactive | 21% | inactive | < 5.00 | –
33 | CCCCCCCCc1ccc(OCC(=O)Cn2ccc3cc(C(=O)OC)ccc32)cc1 | inactive | – | inactive | < 5.00 | –
34 | O=C(CCCCCc1ccccc1)c1nc2ncccc2o1 | – | inactive | – | – | 8.05
35 | CCCCCCCCc1ccc(OCC(=O)Cn2ccc3cc(OC)ccc32)cc1 | 22% | inactive | inactive | – | < 5.00
36 | CCCCCCCCc1ccc(OCC(=O)Cn2ccc3cc(C(N)=O)ccc32)cc1 | – | – | inactive | – | 5.19
37 | CCCCCCCCCCOc1ccc(OCC(=O)COc2ccc(C(=O)O)cc2)cc1 | – | – | inactive | – | 7.23
38 | CCCCCCCCc1ccc(OCC(=O)Cn2ccc3ccccc32)cc1 | inactive | inactive | inactive | – | –
39 | CCCCCCCCc1ccc(OCC(=O)Cn2ccc(C(=O)O)c2)cc1 | – | – | inactive | 5.30 | 5.44
40 | CCCCCCCCc1ccc(OCC(=O)Cn2cnc3cc(C(=O)O)ccc32)cc1 | – | – | inactive | – | 6.21
41 | CCCCCCCCc1ccc(OCC(=O)Cn2ccc3cc(C=O)ccc32)cc1 | 45% | – | inactive | – | < 5.00
42 | CCCCCCCCc1ccc(OCC(=O)Cn2cc(C(=O)OC)c3cc(C(=O)O)ccc32)cc1 | inactive | – | inactive | – | –
43 | CCCCCCCCc1ccc(OCC(=O)Cn2cc(C(=O)O)cn2)cc1 | – | – | inactive | 5.74 | 6.96
44 | CCCCCCCCc1ccc(OCC(=O)Cn2nnc3ccc(C(=O)O)cc32)cc1 | – | – | inactive | – | 6.70

Source: ChEMBL document CHEMBL1157719, “1-Indol-1-yl-propan-2-ones and related heterocyclic compounds as dual inhibitors of cytosolic phospholipase A(2)alpha and fatty acid amide hydrolase” (Bioorg Med Chem, 2010)
